In ChEMBL document CHEMBL5390295, “Isolinderalactone Ameliorates the Pathology of Alzheimer's Disease by Inhibiting the JNK Signaling Pathway” (2023):
The source made the active and inactive calls. The rule behind the calls is not given here.

What was measured:
PC-12 = experiment: Neuroprotective activity against Abeta1-42 induced rat PC12 cells assessed as increase in cell viability at 10 uM preincubated for 3 hrs followed by Abeta1-42 induction and measured after 24 hrs in the presence of SP600125 by MTT assay; type: functional, cell-based; settings: time 27.0 hrs
Summary of the method: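 PC12 cells were seeded at 5×10^3/well and pretreated 3 h with test compound (range or 10 μM), with or without SP600125 1.25 μM for 0.5 h beforehand. Cells were then exposed to 10 μM Aβ1–42 oligomers for 24 h. MTT 0.5 mg/mL was added for 3–4 h, formazan dissolved in DMSO, and absorbance read at 570 nm. Viability is given as % of control.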

Mus musculus = experiment: Anti-alzheimer activity against mouse model APP/PS1 dE9 double transgenic mouse model assessed as improvement in average movement speed at 1 to 10 mg/kg, ip administered once daily for 30 consecutive days measured on day 1 by novel object recognition test; type: functional, organism-based; settings: dose 1-10 mg/kg, time 31.0 day

Compound: C=C[C@@]1(C)Cc2occ(C)c2[C@@H]2OC(=O)C(=C)[C@@H]21 [ISOLINDERALACTONE]
- Activity (PC-12): inactive
- Activity (Mus musculus): Active
